Assay [1] has as its system Mus musculus. The experiment in a line: Antiinflammatory activity in carrageenan-stimulated ICR mouse assessed as decrease in neutrophil number at 8 mg/kg, ip measured after 5 hrs. The class given is functional, organism-based. Also noted: dose 8 mg/kg. The procedure, abridged:
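Male ICR mice were dosed 30 min before intraplantar carrageenan, and paw biopsies were taken 5 h later. Tissue was fixed in Dietric solution for 1 week at room temperature, dehydrated in graded ethanol and paraffin-embedded. 7-thickness sections were stained with hematoxylin–eosin or Van Gieson and examined by light microscopy.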

Assay [2] concerns Mus musculus. In words: Antiinflammatory activity in ICR mouse assessed as decrease in carrageenan-induced serum TNFalpha level at 10 mg/kg, ip measured after 5 hrs. The class given is functional, organism-based. On the set-up: dose 10 mg/kg. The procedure, abridged: (§1)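 Male ICR mice (18–25 g, n = 6 per group). Carrageenan was injected intraplantar into the paw, with drug given 30 min beforehand. Serum was collected at the 5th hr. Nitrite was measured colorimetrically by Griess reaction, and TNF-α by commercial ELISA. Data are mean ± SEM.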

The subject of assay [3] is Mus musculus. The experiment in a line: Down regulation of COX-2 protein expression in carrageenan-stimulated ICR mouse at 10 mg/kg, ip measured after 5 hrs by Western blot analysis. The class given is functional. The conditions noted are these: route intraperitoneal. The procedure, abridged: (§2)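 Male ICR mice (18–25 g, n = 6 per group) received intraplantar carrageenan. Paw tissue was taken 5 h after carrageenan. Lysates were made in RIPA buffer and 30 µg protein run on SDS-PAGE/PVDF immunoblot with ECL detection. Band intensities were quantified relative to the carrageenan-alone group across three independent experiments.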

Assay [4] concerns Mus musculus. The experiment in a line: Antiinflammatory activity in ICR mouse assessed as decrease in carrageenan-induced MDA level at 10 mg/kg, ip measured after 5 hrs. The class given is functional, organism-based. Also noted: dose 10 mg/kg. The procedure, abridged: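 Male ICR mice (n = 6 per group) were dosed 30 min before intraplantar carrageenan. MDA in the edematous paw tissue was determined at the 5th hr after carrageenan.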

Assay [5] deals with Mus musculus. The experiment in a line: Antiinflammatory activity in ICR mouse assessed as inhibition of carrageenan-induced hind paw edema at 10 mg/kg, ip. The class given is functional, organism-based. On the set-up: dose 10 mg/kg. (The carrageenan paw model is a standard test of acute inflammation.)
Assay [6] relates to Mus musculus. In words: Antiinflammatory activity in ICR mouse assessed as inhibition of carrageenan-induced hind paw edema at 10 mg/kg, ip measured after 4 hrs. The class given is functional, organism-based. On the set-up: dose 10 mg/kg.
Assay [7] has as its system Mus musculus. The experiment in a line: Down regulation of iNOS protein expression in carrageenan-stimulated ICR mouse at 10 mg/kg, ip measured after 5 hrs by Western blot analysis. The class given is functional. As to conditions: route intraperitoneal. The procedure, abridged:
as §2
Background: Immunoblotting shows a protein as a band on a membrane.

The test system of assay [8] is Mus musculus. In words: Antiinflammatory activity in ICR mouse assessed as decrease in carrageenan-induced serum NO level at 10 mg/kg, ip measured after 5 hrs. On the set-up: dose 10 mg/kg. The class given is functional, organism-based. The procedure, abridged:
as §1

Assay [9] concerns Mus musculus. In words: Antioxidant activity in carrageenan-stimulated ICR mouse assessed as increase in CAT activity at 10 mg/kg, ip measured after 5 hrs. As to conditions: route intraperitoneal. The class given is functional. The procedure, abridged:
(§3)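 Male ICR mice (n = 6 per group) received the drug 30 min before intraplantar carrageenan, and paw tissue was taken at the 5th hr. Total SOD was measured by inhibition of cytochrome c reduction, CAT by Aebi's method, and cytosolic GPx by Paglia–Valentine. Activities are in U/mg protein, given as mean ± SEM.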

The test system of assay [10] is Mus musculus. In words: Antiinflammatory activity in carrageenan-stimulated ICR mouse assessed as reduction in iNOS immunoreactive cells at 8 mg/kg, ip measured after 5 hrs. The class given is functional, organism-based. Also noted: dose 8 mg/kg.
Assay [11] deals with Mus musculus. In words: Antiinflammatory activity in carrageenan-stimulated ICR mouse assessed as reduction in COX2 immunoreactive cells at 8 mg/kg, ip measured after 5 hrs. Also noted: dose 8 mg/kg. The class given is functional, organism-based.
In assay [12] the test system is Mus musculus. The experiment in a line: Antioxidant activity in carrageenan-stimulated ICR mouse assessed as increase in GPx activity at 10 mg/kg, ip measured after 5 hrs. The class given is functional. The conditions noted are these: route intraperitoneal. The procedure, abridged:
as §3

The test system of assay [13] is Mus musculus. In words: Antioxidant activity in carrageenan-stimulated ICR mouse assessed as increase in SOD activity at 10 mg/kg, ip measured after 5 hrs. The class given is functional. As to conditions: route intraperitoneal. The procedure, abridged:
as §3

We go through one compound from ChEMBL document CHEMBL1938286, “A concise synthesis of viscolin, and its anti-inflammatory effects through the suppression of iNOS, COX-2, ERK phosphorylation and proinflammatory cytokines expressions” (Eur J Med Chem, 2012).

Calls of active or inactive are those of the source. The rule behind the calls is not given here.

Turning to `COc1ccc2c(c1)c(CC(=O)O)c(C)n2C(=O)c1ccc(Cl)cc1` [INDOMETHACIN], the result with Mus musculus [1], with Mus musculus [2], with Mus musculus [4], in the assay on Mus musculus [5], with Mus musculus [6] and in the assay on Mus musculus [8] was Active. In addition, the result in the assay on Mus musculus [10] and in the assay with Mus musculus [11] was Active. In addition, the Activity came out at 73.1% with Mus musculus [3]; 69.1% with Mus musculus [7]; 4.65 U/mg with Mus musculus [9]; 10.45 U/mg with Mus musculus [12]; 3.85 U/mg with Mus musculus [13].
